Reference: the EternaBench riboswitch data

Tested on: MS2 coat protein
Assay: apparent Kd, MS2 coat protein; higher = weaker binding; RNA-MaP array; theophylline 2 mM where present
Outline: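 The apparent Kd comes from binding curves fitted cluster by cluster, filtered, and summarised as a median. Those curves followed SNAP-549-labelled MS2 coat protein from 0.7 or 1.5 nM, doubling to 3 µM, on Illumina sequencing-chip clusters where stalled E. coli RNA polymerase had transcribed the designs, without and then with constant ligand. The buffer was 100 mM Tris-HCl pH 7.5, 80 mM KCl, 4 mM MgCl2, BSA, DTT, yeast tRNA and Tween-20, and green signal was normalised to red-channel RNA signal and control-cluster median Fmax.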

[1] = designed as: OFF switch for theophylline, no ligand
[2] = ligand present: theophylline, designed as: OFF switch for theophylline
[3] = designed as: ON switch for theophylline, no ligand
[4] = ligand present: theophylline, designed as: ON switch for theophylline

Sequence | apparent Kd [1] [nM] | apparent Kd [2] [nM] | apparent Kd [3] [nM] | apparent Kd [4] [nM]
UUUGCACAUGAGGAUCACCCAUGUACAGAUACCAGCCUCAUCUACGGCCCUUGGCAGCUGAGACAAUGGUGACGUGAUGGGCUUU | 11.3 | 16.2 |  | 
AUCGUACCUGAUGAUACCAGCAUGUGAUCGUAACAUGAGGAUCACCCAUGUGAUCAGUGAUGCCCUUGGCAGCAUGAUCGGUACA |  |  | 35.4 | 14.7
GCCAGACAUGAGGAUCACCCAUGUAGCGAUACCAGCUCUGUUGUGAGCCCUUGGCAGCGCACUGGCAUCGUAGGUGAUCCAAUAA |  |  | 75.2 | 187
ACAUGAGGAUCACCCAUGUUCCUCGCCGAUACCAGUGAAGAAGUACGCCCUUGGCAGCGGAAAGAGUAUUUUGGAGAUGAGGUAC | 80 | 88.8 |  | 
GGUGGCGUGACGGAUACCAGCCACCGCCGCAAGGCCACAUGAGGAUCACCCAUGUUGGGUGGCCCUUGGCAGCUGUCGUGCGGCG |  |  | 157 | 281
CGGUACAUGAGGAUCACCCAUGUGUCGGAUACCAGAGAGCCGUCUCUCCCUUGGCAGCUGGUUUUACAUGAGGAUCACCCAUGUG | 13.6 | 20.1 |  | 
AGACAUGUAAGAUAAAUGACUUAUACAGAUACCAGACUAGUCAAUGUCCCUUGGCAGCUGCAUAACAUGAGGAUCACCCAUGUAA | 26.7 | 32.7 |  | 
AAACGUUGCUGCGAUACCAGACAUGAGGAUCACCCAUGUACCAAGGUACGAAUAUAACAUGUCCCUUGGCAGCGCAGCAACGAAA | 12.6 | 279 |  | 
ACGAUGCGACAUGAGGAUCACCCAUGUGAUACCAGCCUGGAAACAGGCCCUUGGCAGCACAAAUACUCCAGAAACGCAUCGAAUA | 267 | 439 |  | 
UCUUUCUAUGUAGAUACCAGCAUGUUAUAUUUCUAAUGACAUGAGGAUCACCCAUGUAAAUGCCCUUGGCAGCUACAUUUUCUUU |  |  | 23.1 | 16
ACAUGAGGAUCACCCAUGUGCCGUCUUGAUACCAGACGCGAAGUAGUCCCUUGGCAGCAAAUACGUGAGGGUCGCGCAUGUGUAA | 24.1 | 34.7 |  | 
UUACAUGAGGAUCACCCAUGUCAUAAUGAUACCAGAUAGUUAAUGAUCCCUUGGCAGCAUAAUACCUAGACAUUUAAGUCAUAGG |  |  | 83.1 | 41
AGAUUAAAGAGUGAUACCAGACUACAUGAGGAUCACCCAUGUUACAUUUGAGUAGCUUUAGUCCCUUGGCAGCACUUUAUGUACA | 45.5 | 17.6 |  | 
UAGGUGAUCUUCAACGGAAAACGUUGUGAUACCAGCCAACAAUACGGCCCUUGGCAGCACAUGAGGAUCACCCAUGUGUACACCG | 29.4 | 193 |  | 
GGUGAUCCGUGCUGCCGGAUCAUCGGUGAUACCAGCAUCGAAAGAUGCCCUUGGCAGCACCAACAUGAGGAUCACCCAUGUAAUA |  |  | 206 | 73.4
UCGUGUGUUUCGGAUACCAGUGAAAUCGAUACAUGAGGAUCACCCAUGUGAGAGGAUGUACACCCUUGGCAGCUGUCUGUAUCUG |  |  | 13.1 | 13.7
GGGUGCGGGAUAGAUACCAGUGCCUUAAAAUAGGCACAUGAGGAUCACCCAUGUACCGGGCGCCCUUGGCAGCUAGUACCAUCCA |  |  | 127 | 181
CAUUAAGUAACUGAUACCAGUGUACUGACAUGAGGAUCACCCAUGUUGGGUUUUGUUGUACACCCUUGGCAGCAGAAUCUUAAUG | 68.7 | 95.5 |  | 
UGUUUGGUGCGCGAGUGUUGGAUAAUUGAUACCAGUGUAGAUGUGCGCCCUUGGCAGCGAAUCCUAACAUGAGGAUCACCCAUGU |  |  | 43.8 | 57.1
AAUAACAUGAGGAUCACCCAUGUAAAAGAUACCAGAUGCAUGAUGAUCCCUUGGCAGCUUAAAACGCGAUUGGAAACAAUCGCGA |  |  | 31.2 | 126
AUCAGUAGAACUGAUACCAGUCAAAGGCUUUGACCUCAUAACAUGAGGAUCACCCAUGUUGACCCUUGGCAGCAGUAGGCAAGGG | 21.4 | 35.1 |  | 
ACGACAUGAGGAUCACCCAUGUAAGGUGAUACCAGACGAAGUAAUGUCCCUUGGCAGCACACGCAUAGUUGCGAUUAUUGUACGA |  |  | 533 | 137
UUUGAGAUAACAGAUACCAGCGUGUUAUAAAACAUGAGGAUCACCCAUGUAGUGAUCAAGCGCCCUUGGCAGCUGGUAUUUUAGG |  |  | 95.2 | 210

Sequence | apparent Kd [1] [nM] | apparent Kd [2] [nM] | apparent Kd [3] [nM] | apparent Kd [4] [nM]
UGUACAUGAGGAUCACCCAUGUUACAUGAUACCAGACAUGAGAGUGUCCCUUGGCAGCAUGGAGCUGAUACGGCGGGAAGCCGGA |  |  | 26.8 | 32.6
AAAUAAAUAACUGAUACCAGUCGGACAACAUGAGGAUCACCCAUGUUCACCCAUGUUGAGGACCCUUGGCAGCAGAAAUAUAAAA | 92.3 | 185 |  | 
CUAUAAGUAACUGAUACCAGUGUACUGACAUGAGGAUCACCCAUGUUGGGUUUUGUUGUACACCCUUGGCAGCAGAAUCUUGUAG | 62.1 | 85 |  | 
CGUGUCGUAACUGAUACCAGUGUACUGACAUGAGGAUCACCCAUGUUGGGUUUUGUUGUACACCCUUGGCAGCAGAAUCGAUACG | 76.9 | 119 |  | 
AGAAUAACACAUGAGGAUCACCCAUGUGAUACCAGCUAGGAAACUAGCCCUUGGCAGCACAUAAGGUGAUCCAGCUGCCAAGAAU | 137 | 74.9 |  | 
GAGCUGAUGUAGGCCGGAUAUCCGGGAGAUACCAGUACAGAAAUGUACCCUUGGCAGCUCUUUCCUACAUGAGGAUCACCCAUGU | 16.6 | 96 |  | 
GGUUUCGCGGGCGAUACCAGCUUGAUCGUACUGGCCUGGUACAUGAGGAUCACCCAUGUAAGCCCUUGGCAGCGCGCGCGAGACC | 11.3 | 24.7 |  | 
AAUCUGUCGGGUGAUACCAGCCUCGGCGCAUCUCACGCUGAACAUGAGGAUCACCCAUGUGGCCCUUGGCAGCACAUGACAAAUC |  |  | 572 | 55.1
CCUGCGUUUCUUUUCUUUCGCAGGAAUGAUACCAGUAGGGAAACCUACCCUUGGCAGCAUGGGACAUGAGGAUCACCCAUGUUUU |  |  | 166 | 33.4
GAUGAACUAUUUGAUACCAGACAACAUGAGGAUCACCCAUGUGCGCGUCGUCCUCUGCCUGUCCCUUGGCAGCGGAUAGUUUAUC | 59.5 | 89.9 |  | 
UGCACCAUAAUCAUGUUGGUGCUAGGUGAUACCAGCAUCGAAAGAUGCCCUUGGCAGCACCAACAUGAGGAUCACCCAUGUAAUA |  |  | 130 | 99.8
ACAUGAGGAUCACCCAUGUUCCUCAUUGAUACCAGUGAAUUUAGACGCCCUUGGCAGCGAGUUUUUUUAUAAGAUUUUUUUUUUU | 626 | 1320 |  | 
AUUAUCAUGGUCAUAUAUAUAUCGUCAGAUACCAGACUAGAUAUAGUCCCUUGGCAGCUGUUACAUGAGGAUCACCCAUGUUAUA | 138 | 47.8 |  | 
GAGGUCCUGAGAGAUACCAGUGAGGCCACAUGAGGAUCACCCAUGUCCCUCACUCCGGCCCACCCUUGGCAGCUCGGAAGGUAAA | 18.1 | 119 |  | 
GGUGGGACUUGUGAUACCAGCCCAGUUCUAAUCGAACUGCACAUGAGGAUCACCCAUGUCGGCCCUUGGCAGCAUGAGUAUUUAU |  |  | 322 | 19.3
GCACCAGGUACGGAUACCAGCUGCCAGAGAUACAUGAGGAUCACCCAUGUGACCUGAUUUAGCCCUUGGCAGCUGUACCUGGUGC |  |  | 466 | 35.7
CUGCCAUGCAGAGAUACCAGUGCGCUCAGCACAUGAGGAUCACCCAUGUCGGCUGCCGAUCACCCUUGGCAGCUCUGCAUGGCAG |  |  | 11.4 | 9.11
ACACGAGGAUCACCCGUGUCAUGUGGUGAUACCAGUUUACAUGAGAACCCUUGGCAGCAUAACAACAUGAGGAUCACCCAUGUCA |  |  | 32.3 | 41.7
CUCUGAGUGAGUAAUCACUCAGAGGCGGAUACCAGCGAGGUCCAUCGCCCUUGGCAGCCGAACAUGAGGAUCACCCAUGUCGGUA |  |  | 10.7 | 14.6
GCAUGUGGAGUCUUACUAGAGAGGACAGAUACCAGUAAGAUGUGAUACCCUUGGCAGCUGCGAUUUACAUGAGGAUCACCCAUGU | 21.5 | 24.2 |  | 
UAUAUAUAUAUUGAUACCAGCAGAGAAAACAUAUAUCCUAACAUGAGGAUCACCCAUGUAUGCCCUUGGCAGCGAUAUAUAUAUA | 26 | 32.3 |  | 
GAUGAUAUUGCAGAUACCAGACACAUGAGGAUCACCCAUGUCUCUGAGAUGAAGGAUCGUGUCCCUUGGCAGCUGCGAUAUCAUC | 32.7 | 338 |  | 
GAUGAACUAUUUGAUACCAGACUACAUGAGGAUCACCCAUGUGUGUUAAUUUUUCAGUCAGUCCCUUGGCAGCAAAUAGUUUAUC | 61.2 | 146 |  | 
